Measured values published in ChEMBL document CHEMBL1140053, “Discovery of antimycobacterial spiro-piperidin-4-ones: an atom economic, stereoselective synthesis, and biological intervention” (J Med Chem, 2008).
pIC50: −log10 of the molar value. Converted amounts (≈) assume the structure as drawn.

Assays:
[1] = test system: Mycolicibacterium smegmatis; test: Antimycobacterial activity against Mycobacterium smegmatis MC2 by agar dilution method; type: functional
[2] = test system: Vero; test: Cytotoxicity against african green monkey Vero cells after 72 hrs by MTT assay; type: cell-based; conditions: Chlorocebus sabaeus
[3] = test system: Mycobacterium tuberculosis; test: Antimycobacterial activity against Mycobacterium tuberculosis H37Rv by agar dilution method; type: functional
[4] = test system: Mycobacterium tuberculosis; test: Antimycobacterial activity against Mycobacterium tuberculosis H37Rv ATCC 35801 infected in CD1 mouse assessed as bacterial load in lungs at 25 mg/kg, ip after 10 days; type: functional; conditions: route intraperitoneal
In short: (§1)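 Six-week-old female CD-1 mice, six per group, infected via caudal vein with approximately 10⁷ viable organisms. Intraperitoneal dosing at 25 mg/kg began 10 days post-inoculation and continued for 10 days. At 35 days post-infection, spleens and right lungs were homogenized and plated in serial 10-fold dilutions on 7H10 agar, incubated at 37 °C, 4 weeks. CFU compared with vehicle-treated controls.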

[5] = Selectivity index, ratio of IC50 for african green monkey Vero cells to MIC for mycobacterium; type: functional
In short: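 Selectivity index taken as IC50/MIC. IC50 comes from Vero cells exposed to serial dilutions up to 62.5 µg/mL for 72 h, with viability read by MTT conversion to formazan. MIC comes from agar dilution in Middlebrook 7H11 with OADC at pH 7.40, run in duplicate, and is the lowest concentration giving complete growth inhibition.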

[6] = test system: Mycobacterium tuberculosis; test: Antimycobacterial activity against Mycobacterium tuberculosis H37Rv ATCC 35801 infected in CD1 mouse assessed as bacterial load in spleen at 25 mg/kg, ip after 10 days; type: functional; conditions: route intraperitoneal; in short: as §1

Row | Compound | MIC [1] | pIC50 [2] | MIC [3] | log10cfu [4] | Selectivity Index [5] | log10cfu [6]
1 | CN1C/C(=C\c2ccccc2)C(=O)[C@]2(C1)[C@@H](c1ccccc1)[C@H](c1ccccc1)N[C@@]21C(=O)Nc2ccccc21 (racemic) | 2.97 µg/mL (≈ 5.65 µM) | 3.92 | 0.74 µg/mL (≈ 1.41 µM) | – | – | –
2 | CN1C/C(=C\c2ccc(F)cc2)C(=O)[C@]2(C1)[C@@H](c1ccc(F)cc1)[C@H](c1ccccc1)N[C@@]21C(=O)Nc2ccccc21 (racemic) | 0.69 µg/mL (≈ 1.23 µM) | 3.95 | 0.07 µg/mL (≈ 0.125 µM) | 6.01 | 1634 | 5.2
3 | Cc1ccccc1/C=C1\CN(C)C[C@@]2(C1=O)[C@@H](c1ccccc1C)[C@@H]1CCCN1[C@@]21C(=O)Nc2ccccc21 (racemic) | 24.2 µg/mL (≈ 46.7 µM) | – | 12.1 µg/mL (≈ 23.4 µM) | – | – | –
4 | Cc1ccc(/C=C2\CN(C)C[C@@]3(C2=O)[C@@H](c2ccc(C)cc2)CN(C)[C@@]32C(=O)Nc3ccccc32)cc1 (racemic) | 50.9 µg/mL (≈ 104 µM) | – | 6.37 µg/mL (≈ 13 µM) | – | – | –
5 | NNC(=O)c1ccncc1 [ISONIAZID] | 45.6 µg/mL (≈ 332 µM) | – | 0.36 µg/mL (≈ 2.63 µM) | 5.61 | – | 4.92
6 | COc1ccc(/C=C2\CN(C)C[C@@]3(C2=O)[C@@H](c2ccc(OC)cc2)[C@H](c2ccccc2)N[C@@]32C(=O)Nc3ccccc32)cc1 (racemic) | 1.33 µg/mL (≈ 2.27 µM) | 3.97 | 0.67 µg/mL (≈ 1.14 µM) | – | – | –
7 | CN1C/C(=C\c2ccc(Cl)cc2Cl)C(=O)[C@]2(C1)[C@@H](c1ccc(Cl)cc1Cl)[C@@H]1CCCN1[C@@]21C(=O)Nc2ccccc21 (racemic) | 79.7 µg/mL (≈ 127 µM) | – | 19.9 µg/mL (≈ 31.8 µM) | – | – | –
8 | CN1C/C(=C\c2cccs2)C(=O)[C@]2(C1)[C@@H](c1cccs1)[C@@H]1CCCN1[C@@]21C(=O)Nc2ccccc21 (racemic) | 3.11 µg/mL (≈ 6.2 µM) | 3.90 | 0.38 µg/mL (≈ 0.757 µM) | – | – | –
9 | CN1C/C(=C\c2ccc(Cl)cc2Cl)C(=O)[C@]2(C1)[C@@H](c1ccc(Cl)cc1Cl)[C@H](c1ccccc1)N[C@@]21C(=O)Nc2ccccc21 (racemic) | 9.43 µg/mL (≈ 14.2 µM) | 4.03 | 2.35 µg/mL (≈ 3.54 µM) | – | – | –
10 | CN1C/C(=C\c2ccco2)C(=O)[C@]2(C1)[C@@H](c1ccco1)[C@H](c1ccccc1)N[C@@]21C(=O)Nc2ccccc21 (racemic) | 49.5 µg/mL (≈ 97.9 µM) | – | 24.8 µg/mL (≈ 49 µM) | – | – | –
11 | CN1C/C(=C\c2ccccc2Cl)C(=O)[C@]2(C1)[C@@H](c1ccccc1Cl)[C@H](c1ccccc1)N[C@@]21C(=O)Nc2ccccc21 (racemic) | 10.5 µg/mL (≈ 17.7 µM) | 3.98 | 2.63 µg/mL (≈ 4.42 µM) | – | – | –
12 | CN1C/C(=C\c2ccc(F)cc2)C(=O)[C@]2(C1)[C@@H](c1ccc(F)cc1)[C@@H]1CCCN1[C@@]21C(=O)Nc2ccccc21 (racemic) | 23.8 µg/mL (≈ 45.3 µM) | 3.92 | 2.97 µg/mL (≈ 5.65 µM) | – | – | –
13 | COc1ccccc1/C=C1\CN(C)C[C@@]2(C1=O)[C@@H](c1ccccc1OC)[C@@H]1CCCN1[C@@]21C(=O)Nc2ccccc21 (racemic) | 2.84 µg/mL (≈ 5.17 µM) | 3.94 | 0.71 µg/mL (≈ 1.29 µM) | – | – | –
14 | CN1C/C(=C\c2ccc(Cl)cc2Cl)C(=O)[C@]2(C1)[C@@H](c1ccc(Cl)cc1Cl)CN(C)[C@@]21C(=O)Nc2ccccc21 (racemic) | 5.21 µg/mL (≈ 8.66 µM) | 3.98 | 1.29 µg/mL (≈ 2.15 µM) | – | – | –
15 | Cc1ccccc1/C=C1\CN(C)C[C@@]2(C1=O)[C@@H](c1ccccc1C)[C@H](c1ccccc1)N[C@@]21C(=O)Nc2ccccc21 (racemic) | 11.3 µg/mL (≈ 20.4 µM) | 3.95 | 2.82 µg/mL (≈ 5.09 µM) | – | – | –
16 | COc1ccc(/C=C2\CN(C)C[C@@]3(C2=O)[C@@H](c2ccc(OC)cc2)CN(C)[C@@]32C(=O)Nc3ccccc32)cc1 (racemic) | 2.98 µg/mL (≈ 5.69 µM) | 3.92 | 0.75 µg/mL (≈ 1.43 µM) | – | – | –
17 | CN1C/C(=C\c2cccc3ccccc23)C(=O)[C@]2(C1)[C@@H](c1cccc3ccccc13)[C@@H]1CCCN1[C@@]21C(=O)Nc2ccccc21 (racemic) | 10.6 µg/mL (≈ 18 µM) | 3.97 | 2.65 µg/mL (≈ 4.49 µM) | – | – | –
18 | Cc1ccc(/C=C2\CN(C)C[C@@]3(C2=O)[C@@H](c2ccc(C)cc2)[C@@H]2CCCN2[C@@]32C(=O)Nc3ccccc32)cc1 (racemic) | 24.2 µg/mL (≈ 46.7 µM) | – | 12.1 µg/mL (≈ 23.4 µM) | – | – | –
19 | CN1C/C(=C\c2cccs2)C(=O)[C@]2(C1)[C@@H](c1cccs1)[C@H](c1ccccc1)N[C@@]21C(=O)Nc2ccccc21 (racemic) | 11.6 µg/mL (≈ 21.6 µM) | – | 11.6 µg/mL (≈ 21.6 µM) | – | – | –
20 | CN1C/C(=C\c2ccc(Cl)cc2)C(=O)[C@]2(C1)[C@@H](c1ccc(Cl)cc1)[C@@H]1CCCN1[C@@]21C(=O)Nc2ccccc21 (racemic) | 90.9 µg/mL (≈ 163 µM) | – | 22.7 µg/mL (≈ 40.7 µM) | – | – | –
21 | CN1C/C(=C\c2ccc(Cl)cc2)C(=O)[C@]2(C1)[C@@H](c1ccc(Cl)cc1)CN(C)[C@@]21C(=O)Nc2ccccc21 (racemic) | 5.88 µg/mL (≈ 11 µM) | 3.93 | 2.93 µg/mL (≈ 5.5 µM) | – | – | –

Row | Compound | MIC [1] | pIC50 [2] | MIC [3] | log10cfu [4] | Selectivity Index [5] | log10cfu [6]
22 | CN1C/C(=C\c2ccco2)C(=O)[C@]2(C1)[C@@H](c1ccco1)[C@@H]1CCCN1[C@@]21C(=O)Nc2ccccc21 (racemic) | 107 µg/mL (≈ 227 µM) | – | 53.3 µg/mL (≈ 114 µM) | – | – | –
23 | CN1C/C(=C\c2ccccc2Cl)C(=O)[C@]2(C1)[C@@H](c1ccccc1Cl)[C@@H]1CCCN1[C@@]21C(=O)Nc2ccccc21 (racemic) | 5.69 µg/mL (≈ 10.2 µM) | 3.94 | 0.35 µg/mL (≈ 0.627 µM) | – | – | –
24 | COc1ccc(/C=C2\CN(C)C[C@@]3(C2=O)[C@@H](c2ccc(OC)cc2)[C@@H]2CCCN2[C@@]32C(=O)Nc3ccccc32)cc1 (racemic) | 45.5 µg/mL (≈ 82.8 µM) | – | 5.7 µg/mL (≈ 10.4 µM) | – | – | –
25 | Cc1ccccc1/C=C1\CN(C)C[C@@]2(C1=O)[C@@H](c1ccccc1C)CN(C)[C@@]21C(=O)Nc2ccccc21 (racemic) | 1.59 µg/mL (≈ 3.23 µM) | 3.90 | 0.39 µg/mL (≈ 0.793 µM) | – | – | –
26 | CN1C/C(=C\c2cccc(F)c2)C(=O)[C@]2(C1)[C@@H](c1cccc(F)c1)CN(C)[C@@]21C(=O)Nc2ccccc21 (racemic) | 6.27 µg/mL (≈ 12.6 µM) | 3.90 | 1.56 µg/mL (≈ 3.12 µM) | – | – | –
27 | CN1C/C(=C\c2cccc(F)c2)C(=O)[C@]2(C1)[C@@H](c1cccc(F)c1)[C@H](c1ccccc1)N[C@@]21C(=O)Nc2ccccc21 (racemic) | 5.58 µg/mL (≈ 9.94 µM) | 3.95 | 2.78 µg/mL (≈ 4.95 µM) | – | – | –
28 | CN1C/C(=C\c2cccc(F)c2)C(=O)[C@]2(C1)[C@@H](c1cccc(F)c1)[C@@H]1CCCN1[C@@]21C(=O)Nc2ccccc21 (racemic) | 23.8 µg/mL (≈ 45.3 µM) | – | 5.96 µg/mL (≈ 11.3 µM) | – | – | –
29 | COc1ccccc1/C=C1\CN(C)C[C@@]2(C1=O)[C@@H](c1ccccc1OC)CN(C)[C@@]21C(=O)Nc2ccccc21 (racemic) | 2.98 µg/mL (≈ 5.69 µM) | 3.92 | 0.36 µg/mL (≈ 0.688 µM) | – | – | –
30 | COc1ccccc1/C=C1\CN(C)C[C@@]2(C1=O)[C@@H](c1ccccc1OC)[C@H](c1ccccc1)N[C@@]21C(=O)Nc2ccccc21 (racemic) | 1.33 µg/mL (≈ 2.27 µM) | 3.97 | 1.33 µg/mL (≈ 2.27 µM) | – | – | –
31 | CN1C/C(=C\c2ccccc2Cl)C(=O)[C@]2(C1)[C@@H](c1ccccc1Cl)CN(C)[C@@]21C(=O)Nc2ccccc21 (racemic) | 1.47 µg/mL (≈ 2.76 µM) | 3.93 | 0.17 µg/mL (≈ 0.319 µM) | – | – | –
32 | CN1C/C(=C\c2ccco2)C(=O)[C@]2(C1)[C@@H](c1ccco1)CN(C)[C@@]21C(=O)Nc2ccccc21 (racemic) | 0.88 µg/mL (≈ 1.98 µM) | 3.85 | 1.76 µg/mL (≈ 3.97 µM) | – | – | –
33 | CN1C/C(=C\c2cccc3ccccc23)C(=O)[C@]2(C1)[C@@H](c1cccc3ccccc13)[C@H](c1ccccc1)N[C@@]21C(=O)Nc2ccccc21 (racemic) | 20 µg/mL (≈ 32 µM) | – | 5.01 µg/mL (≈ 8.01 µM) | – | – | –
34 | CN1C/C(=C\c2cccs2)C(=O)[C@]2(C1)[C@@H](c1cccs1)CN(C)[C@@]21C(=O)Nc2ccccc21 (racemic) | 6.59 µg/mL (≈ 13.9 µM) | 3.88 | 1.64 µg/mL (≈ 3.45 µM) | – | – | –
35 | O=C(O)c1cn(C2CC2)c2cc(N3CCNCC3)c(F)cc2c1=O [CIPROFLOXACIN] | 2.35 µg/mL (≈ 7.09 µM) | – | – | – | – | –
36 | CN1C/C(=C\c2ccc(Cl)cc2)C(=O)[C@]2(C1)[C@@H](c1ccc(Cl)cc1)[C@H](c1ccccc1)N[C@@]21C(=O)Nc2ccccc21 (racemic) | 42.1 µg/mL (≈ 70.8 µM) | – | 5.27 µg/mL (≈ 8.86 µM) | – | – | –
37 | CN1C/C(=C\c2ccccc2)C(=O)[C@]2(C1)[C@@H](c1ccccc1)CN(C)[C@@]21C(=O)Nc2ccccc21 (racemic) | 54 µg/mL (≈ 116 µM) | – | 13.5 µg/mL (≈ 29.1 µM) | – | – | –
38 | CN1C/C(=C\c2ccc(F)cc2)C(=O)[C@]2(C1)[C@@H](c1ccc(F)cc1)CN(C)[C@@]21C(=O)Nc2ccccc21 | 50.1 µg/mL (≈ 100 µM) | – | 6.27 µg/mL (≈ 12.6 µM) | – | – | –
39 | CN1C/C(=C\c2ccccc2)C(=O)[C@]2(C1)[C@@H](c1ccccc1)[C@@H]1CCCN1[C@@]21C(=O)Nc2ccccc21 (racemic) | 102 µg/mL (≈ 209 µM) | – | 25.6 µg/mL (≈ 52.2 µM) | – | – | –
40 | CN1C/C(=C\c2cccc3ccccc23)C(=O)[C@]2(C1)[C@@H](c1cccc3ccccc13)CN(C)[C@@]21C(=O)Nc2ccccc21 (racemic) | 22.2 µg/mL (≈ 39.4 µM) | – | 11.1 µg/mL (≈ 19.7 µM) | – | – | –
41 | Cc1ccc(/C=C2\CN(C)C[C@@]3(C2=O)[C@@H](c2ccc(C)cc2)[C@H](c2ccccc2)N[C@@]32C(=O)Nc3ccccc32)cc1 (racemic) | 2.82 µg/mL (≈ 5.09 µM) | 3.95 | 0.71 µg/mL (≈ 1.28 µM) | – | – | –
